Assay results from ChEMBL document CHEMBL5352427, “Isoquinolone derivatives as lysophosphatidic acid receptor 5 (LPA5) antagonists: Investigation of structure-activity relationships, ADME properties and analgesic effects” (Eur J Med Chem, 2022).
≈ marks a conversion by molar mass, not a printed value. Calls of active or inactive are those of the source.

Legend:
[1] = molecular target: T1, Lysophosphatidic acid receptor 5 (Homo sapiens, UniProt Q9H1C0); experiment: Antagonist activity at human LPA5 receptor expressed in RH7777 cells assessed as inhibition of EC80 concentration of hexadecyl LPA-induced calcium mobilization incubated for 15 mins by FLIPR method relative to hexadecyl LPA; type: functional, cell-based; conditions: filed as antagonist
[2] = molecular target: T1, Lysophosphatidic acid receptor 5; experiment: Antagonist activity at human LPA5 receptor expressed in RH7777 cells assessed as inhibition of EC80 concentration of hexadecyl LPA-induced calcium mobilization incubated for 15 mins by FLIPR method; type: functional, cell-based
[3] = molecular target: T1, Lysophosphatidic acid receptor 5; experiment: Agonist activity at human LPA5 receptor expressed in RH7777 cells assessed as calcium mobilization incubated for 15 mins by FLIPR method; type: functional, cell-based
Method in brief: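 RH7777 cells stably expressing hLPA5, plated 20,000/well in 0.2% FBS medium 18–20 h, loaded 45 min at 37 °C with Calcium 5 dye in HBSS/20 mM HEPES/2.5 mM probenecid pH 7.4. […] Duplicates.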

[4] = molecular target: T1, Lysophosphatidic acid receptor 5; experiment: Antagonist activity at human LPA5 receptor expressed in RH7777 cells assessed as inhibition of EC80 concentration of LPA-induced cAMP accumulation preincubated for 30 mins followed by Eu-cAMP tracer addition and measured after 1 hr by TR-FRET assay; type: functional, cell-based
Method in brief: (§1)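 hLPA5-RH7777 cells, switched to 0.2% FBS medium 20 h prior, lifted with versene, 2,000 cells/well in HBSS/5 mM HEPES/0.1% BSA/0.5 mM IBMX pH 7.4. Compound dilutions with hexadecyl LPA 16:0 EC80 (300 nM) plus forskolin, 30 min room temperature; LANCE Ultra Eu-cAMP tracer/ULight-anti-cAMP 1 h; TR-FRET 665 nm converted to cAMP via standard curve. Three-parameter logistic IC50; ≥3 experiments in duplicate.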

[5] = molecular target: T1, Lysophosphatidic acid receptor 5; experiment: Antagonist activity at human LPA5 receptor expressed in RH7777 cells assessed as inhibition of EC80 concentration of LPA-induced cAMP accumulation preincubated for 30 mins followed by Eu-cAMP tracer addition and measured after 1 hr by TR-FRET assay relative to hexadecyl LPA; type: functional, cell-based; conditions: filed as antagonist; method in brief: as §1
[6] = molecular target: Lysophosphatidic acid receptor 4 (Homo sapiens) (UniProt Q99677); experiment: Antagonist activity at human LPA4 receptor expressed in CHO cells assessed as inhibition of LPA-induced calcium accumulation preincubated for 30 mins followed by Eu-cAMP tracer addition and measured after 1 hr by TR-FRET assay relative to hexadecyl LPA; type: functional, cell-based
[7] = Apparent permeability across apical to basolateral side in MDCK-MDR1 cells incubated for 90 mins by LC-MS/MS analysis; type: ADME, cell-based, Canis lupus familiaris; conditions: dog, mdck-mdr1, 1.5 h
Method in brief: (§2)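 MDCK-MDR1 cells (passage 5) grown 3 days on Transwell polycarbonate inserts; transport buffer HBSS/10 mM HEPES/0.25% BSA pH 7.4, 30 min preincubation 37 °C with TEER check. 10 μM test article added apical (A-to-B) or basolateral (B-to-A); receiver sampled at 30, 60, 90 min, LC-MS/MS. Papp = (dQ/dt)/(A·Ci); efflux ratio B-to-A/A-to-B. Atenolol, propranolol, digoxin references.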

Rattus norvegicus [8] = experiment: Antiallodynic activity against CFA-induced Sprague-Dawley rat inflammatory pain model assessed as reduction in paw withdrawal threshold at 17.8 mg/kg measured after 5 hrs; type: functional, organism-based
Method in brief: (§3)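 Adult male Sprague-Dawley rats (230–280 g, n=6/group); 0.1 ml CFA injected into right hind paw. Compounds i.p. (1–2 ml/kg) in 20% DMSO/10% emulphor/saline; AS2717638 in 30% propylene glycol vehicle. Mechanical paw withdrawal threshold (cut-off 26 g) measured every 30 min after single dose; two-way ANOVA, mean ± SEM.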

[9] = molecular target: Lysophosphatidic acid receptor 2 (Homo sapiens) (UniProt Q9HBW0); experiment: Antagonist activity at human LPA2 receptor expressed in CHO cells assessed as inhibition of LPA-induced calcium mobilization at 10 uM incubated for 15 mins by FLIPR analysis relative to control; type: functional, cell-based
Method in brief: (§4)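 Calcium mobilization in CHO cells overexpressing LPA1, LPA2 or LPA3, run by a contract lab under its own protocols; compounds tested at single 10 μM.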

[10] = molecular target: T2, Lysophosphatidic acid receptor 3 (Homo sapiens) (UniProt Q9UBY5); experiment: Antagonist activity at human LPA3 receptor expressed in CHO cells assessed as inhibition of LPA-induced calcium mobilization at 10 uM incubated for 15 mins by FLIPR analysis relative to control; type: functional, cell-based; method in brief: as §4
T2 sequence (whole entry): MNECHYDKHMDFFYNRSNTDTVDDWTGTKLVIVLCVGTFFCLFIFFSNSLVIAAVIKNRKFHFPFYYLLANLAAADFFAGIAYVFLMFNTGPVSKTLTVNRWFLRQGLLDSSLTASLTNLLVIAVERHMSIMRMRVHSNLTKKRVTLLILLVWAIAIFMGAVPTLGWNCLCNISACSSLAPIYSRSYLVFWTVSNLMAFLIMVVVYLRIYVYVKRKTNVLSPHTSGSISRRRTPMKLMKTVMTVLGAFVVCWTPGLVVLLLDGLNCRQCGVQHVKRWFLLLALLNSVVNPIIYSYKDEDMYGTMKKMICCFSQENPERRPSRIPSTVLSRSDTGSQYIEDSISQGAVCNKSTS

[11] = molecular target: Lysophosphatidic acid receptor 1 (Homo sapiens) (UniProt Q92633); experiment: Antagonist activity at human LPA1 receptor expressed in CHO cells assessed as inhibition of LPA-induced calcium mobilization at 10 uM incubated for 15 mins by FLIPR analysis relative to control; type: functional, cell-based; method in brief: as §4
[12] = Aqueous solubility of compound at pH 7.4; type: physicochemical; conditions: aqueous medium
Method in brief: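 Kinetic solubility: 20 mM DMSO stock diluted into PBS (1 mM KH2PO4, 3 mM Na2HPO4, 155 mM NaCl) to a target of 400 μM; triplicates quantified by LC-MS/MS against matrix-matched standards.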

[13] = Substrate activity at P-glycoprotein (unknown origin) in MDCK-MDR1 cells assessed as efflux ratio of apparent permeability across basolateral to apical over apical to basolateral side measured after 90 mins by LC-MS/MS analysis; type: ADME, cell-based, Canis lupus familiaris; conditions: dog, mdck-mdr1, 1.5 h; method in brief: as §2
Rattus norvegicus [14] = species: Rattus norvegicus; experiment: Antiallodynic activity against CFA-induced mechanical allodynia Sprague-Dawley rat model assessed as reduction paw threshold pain measured after 2 hrs; type: functional, organism-based; conditions: dose 32.0 mg/kg; method in brief: as §3
Rattus norvegicus [15] = species: Rattus norvegicus; experiment: Antinociceptive activity in CCI surgery-neuropathic pain induced Sprague-Dawley rat model assessed as reduction in paw threshold pain measured after 2 hrs; type: functional, organism-based; conditions: dose 32.0 mg/kg
Method in brief: (§5)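 Male Sprague-Dawley rats (n=6), ketamine/xylazine anesthesia; four chromic gut ligatures ~1 mm apart around the right sciatic nerve. Drugs i.p. in DMSO/emulphor/saline (AS2717638 in propylene glycol vehicle), single or cumulative dosing with paw withdrawal threshold (cut-off 26 g) measured every 30 min.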

Rattus norvegicus [16] = experiment: Antiallodynic activity against CFA-induced Sprague-Dawley rat inflammatory pain model assessed as reduction in paw withdrawal threshold at 32 mg/kg measured after 2 hrs; type: functional, organism-based; method in brief: as §3
Rattus norvegicus [17] = experiment: Antiallodynic activity against CFA-induced mechanical allodynia Sprague-Dawley rat model assessed as reduction paw threshold pain measured at 32 mg/kg, ip; type: functional, organism-based; conditions: time 2.0 hrs, TDE = time-dependent effect; method in brief: as §3
Homo sapiens = species: Homo sapiens; experiment: Selectivity ratio of IC50 for antagonist activity at human LPA5 receptor expressed in RH7777 cells assessed as inhibition of LPA-induced cAMP accumulation to IC50 for antagonist activity at human LPA5 receptor expressed in RH7777 cells assessed as inhibition of LPA-induced calcium mobilization; type: cell-based
Rattus norvegicus [18] = experiment: Antinociceptive activity in CCI surgery-neuropathic pain induced Sprague-Dawley rat model assessed as reduction in paw threshold pain measured at 32 mg/kg, ip; type: functional, organism-based; conditions: time 2.0 hrs, TDE = time-dependent effect; method in brief: as §5

T1 sequence (Q9H1C0 whole entry): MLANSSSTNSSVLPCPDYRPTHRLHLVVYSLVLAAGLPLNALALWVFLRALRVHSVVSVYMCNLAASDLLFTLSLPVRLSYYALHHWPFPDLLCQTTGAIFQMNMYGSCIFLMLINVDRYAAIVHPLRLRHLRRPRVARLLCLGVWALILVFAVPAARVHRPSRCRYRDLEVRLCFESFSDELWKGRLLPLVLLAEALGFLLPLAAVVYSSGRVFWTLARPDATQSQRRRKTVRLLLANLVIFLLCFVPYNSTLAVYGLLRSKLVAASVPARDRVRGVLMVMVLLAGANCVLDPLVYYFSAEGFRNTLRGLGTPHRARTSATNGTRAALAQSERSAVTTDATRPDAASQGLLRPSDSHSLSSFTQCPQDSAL
Chain of Lysophosphatidic acid receptor 2 (Homo sapiens) (Q9HBW0 whole entry): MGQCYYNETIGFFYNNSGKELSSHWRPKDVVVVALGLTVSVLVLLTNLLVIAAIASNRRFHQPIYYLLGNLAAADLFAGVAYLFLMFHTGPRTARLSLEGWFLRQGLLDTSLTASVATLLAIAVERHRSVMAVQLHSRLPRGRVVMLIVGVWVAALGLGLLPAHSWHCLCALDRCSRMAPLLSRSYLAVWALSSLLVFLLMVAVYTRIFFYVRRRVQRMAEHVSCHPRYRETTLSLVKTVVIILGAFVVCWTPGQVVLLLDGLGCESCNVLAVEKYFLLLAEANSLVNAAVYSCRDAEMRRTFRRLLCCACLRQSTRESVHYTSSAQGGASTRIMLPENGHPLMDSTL
Chain of Lysophosphatidic acid receptor 4 (Homo sapiens) (Q99677 whole entry): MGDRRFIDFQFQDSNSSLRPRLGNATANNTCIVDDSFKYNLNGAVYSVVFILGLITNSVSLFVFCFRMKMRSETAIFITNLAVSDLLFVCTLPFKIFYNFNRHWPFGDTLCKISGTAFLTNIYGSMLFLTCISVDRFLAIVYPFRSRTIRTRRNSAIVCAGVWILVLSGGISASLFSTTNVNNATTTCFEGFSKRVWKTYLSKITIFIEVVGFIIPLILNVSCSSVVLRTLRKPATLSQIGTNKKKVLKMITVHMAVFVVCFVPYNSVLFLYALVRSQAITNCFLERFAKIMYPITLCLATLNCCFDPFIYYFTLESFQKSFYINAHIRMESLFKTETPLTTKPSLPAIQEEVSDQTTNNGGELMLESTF
Chain of Lysophosphatidic acid receptor 1 (Homo sapiens) (Q92633 whole entry): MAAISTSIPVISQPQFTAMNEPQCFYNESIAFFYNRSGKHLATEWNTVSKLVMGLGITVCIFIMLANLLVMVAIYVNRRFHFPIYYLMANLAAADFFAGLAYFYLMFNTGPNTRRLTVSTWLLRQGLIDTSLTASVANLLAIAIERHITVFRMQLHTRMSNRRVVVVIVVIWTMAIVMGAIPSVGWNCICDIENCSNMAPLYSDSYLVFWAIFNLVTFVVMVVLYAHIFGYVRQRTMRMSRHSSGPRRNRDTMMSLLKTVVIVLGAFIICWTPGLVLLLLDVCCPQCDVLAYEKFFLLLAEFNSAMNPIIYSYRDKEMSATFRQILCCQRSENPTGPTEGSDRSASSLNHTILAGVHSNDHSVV

Compound | inhibition [1] | IC50 [2] | Activity [3] | IC50 [4] | inhibition [5] | other results
COc1cc2c(C(=O)N3CCCCC3)cn(-c3ccc4occ(C)c4c3)c(=O)c2cc1OC | 105% | 48 nM | inactive | 190 nM | 88% | –
COc1cc2c(C(=O)N3CCCCC3)cn(-c3cccc(N(C)C)c3)c(=O)c2cc1OC | 104% | 87 nM | inactive | 790 nM | 89% | –
CCCCCCCCCCCCCCCCOC[C@@H](O)COP(=O)(O)O | – | – | – | – | – | EC50 [2]: 15 nM; EC50 [4]: 95 nM
COc1cc2c(C(=O)N3CCC(F)CC3)cn(-c3cccc(N(C)C)c3)c(=O)c2cc1OC | 102% | 79 nM | inactive | 950 nM | 94% | –
COc1cc2c(C(=O)N3CCC(C#N)CC3)cn(-c3cccc(N(C)C)c3)c(=O)c2cc1OC | 89% | 102 nM | inactive | – | 92% | –
COc1cc2c(C(=O)N3CCC(F)CC3)cn(-c3ccc4scc(C)c4c3)c(=O)c2cc1OC | 107% | 69 nM | inactive | 340 nM | 104% | inhibition [6]: < 50%; Papp [7]: 22.2 10^-6 cm/s; Activity (Rattus norvegicus [8]): Active; inhibition [9]: < 50%; inhibition [10]: < 50%; inhibition [11]: < 50%; solubility kinetic [12]: 96.4 µM (≈ 46.3 µg/mL); Ratio [13]: 1.4
COc1cc2c(C(=O)N3CCC(F)CC3)cn(-c3cccc(C(C)C)c3)c(=O)c2cc1OC | 103% | 200 nM | inactive | 394 nM | 98% | –
C#CC1CCN(C(=O)c2cn(-c3cccc(N(C)C)c3)c(=O)c3cc(OC)c(OC)cc23)CC1 | 105% | 46 nM | inactive | – | 101% | –
COc1cc2c(C(=O)N3CCCCC3)cn(-c3ccc4ccn(C)c4c3)c(=O)c2cc1OC | 104% | 64 nM | inactive | 460 nM | 109% | –
COc1cc2c(C(=O)N3CCCCC3)cn(-c3noc4ccc(C)cc34)c(=O)c2cc1OC | 108% | 36 nM | – | 210 nM | 102% | Activity (Rattus norvegicus [14]): Dose-Dependent Effect; Activity (Rattus norvegicus [15]): Dose-Dependent Effect; Activity (Rattus norvegicus [16]): Active; Activity (Rattus norvegicus [17]): Tde; Ratio IC50 (Homo sapiens): 5.8; Activity (Rattus norvegicus [18]): Tde
CCN1CCc2ccc(-n3cc(C(=O)N4CCC(F)CC4)c4cc(OC)c(OC)cc4c3=O)cc21 | 104% | 58 nM | – | 570 nM | 94% | –
COc1cc2c(C(=O)N3CCC(c4ccccc4)CC3)cn(-c3cccc(N(C)C)c3)c(=O)c2cc1OC | 108% | 1190 nM | inactive | – | – | –
COc1cc2c(=O)n(-c3cccc(N(C)C)c3)cc(C(=O)N3CCC(F)CC3)c2cc1OC1CCCCC1 | 96% | 510 nM | inactive | – | – | –
COc1cc2c(C(=O)N3CCCCC3)cn(-c3cccc(C(C)=O)c3)c(=O)c2cc1OC | 74% | 1760 nM | inactive | – | – | –
COc1cc2c(C(=O)N3CCC(F)CC3)cn(-c3ccc4occ(C)c4c3)c(=O)c2cc1OC | 102% | 144 nM | inactive | 203 nM | 100% | –
